Reference: ChEMBL document CHEMBL1145058, “Hydroxyurea analogues as kinetic and mechanistic probes of the nitric oxide producing reactions of hydroxyurea and oxyhemoglobin” (J Med Chem, 2003)

Experiments:
[1] = Half peak chemical potential versus Ag/Agcl was determined; format: ADME
[2] = Apparent rate constant was determined; format: ADME
Summary of the method: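 Adult human oxyhemoglobin (70 μM in heme; also HbS) in 0.1 M sodium phosphate, pH 7.3, mixed with hydroxyurea derivative at 50 mM (5 mM for one poorly soluble analogue), 25 °C under air. UV-visible absorption recorded every 5 min for up to 12 h. Apparent first-order rate constant in min^-1 derived from the spectral kinetics; mean ± SD, n = 3.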

[3] = Dissociation constant (PKa) was determined; format: physicochemical
[4] = Nitrate production was measured with Sievers 280 nitric oxide analyzer chemiluminescence; format: ADME
Summary of the method: (§1)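 Oxyhemoglobin reacted with hydroxyurea derivatives at 50 mM in 0.1 M sodium phosphate, pH 7.3; nitrite and nitrate products quantified by nitric oxide analyzer chemiluminescence; n = 3.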

[5] = Nitrite production was measured with Sievers 280 nitric oxide analyzer chemiluminescence; format: ADME; summary of the method: as §1

Row | SMILES | Ep2/2 [1] [mV] | rate constant app [2] [min⁻¹] | pKa [3] | Nitrate [4] [µM] | Nitrite [5] [µM]
1 | CCN(CC)C(=O)NO | 705 | 0.00226 | 10.8 | 18.5 | 6.1
2 | CN(O)C(N)=O | 588 | 0.0393 | 9.95 | 7.5 | 6.3
3 | CONC(N)=O |  |  |  | 0 | 0
4 | NC(=O)NO [HYDROXYUREA] | 948 | 0.000754 | 10.7 | 25.1 | 9.4

The remaining lines, values ahead:

Row | Ep2/2 [1] [mV] | rate constant app [2] [min⁻¹] | pKa [3] | Nitrate [4] [µM] | Nitrite [5] [µM] | SMILES
5 | 560 | 0.00194 | 10.2 |  |  | COc1ccc(NC(=O)NO)cc1
6 | 433 | 0.0624 | 10.3 | 26.1 | 7.3 | O=C(NO)Nc1ccccc1
7 | 693 | 0.00856 | 11 | 3.5 | 2.4 | CCCCNC(=O)NO
